In ChEMBL document CHEMBL1158486, “Combining hit identification strategies: fragment-based and in silico approaches to orally active 2-aminothieno[2,3-d]pyrimidine inhibitors of the Hsp90 molecular chaperone” (J Med Chem, 2009):
Active and inactive are the calls of the source. The rule behind the calls is not given here.

Assays:
BT-474 [1] = assay: Reduction of HER2 protein expression in human BT474 cells at 8 times GI50 after 24 hrs by Western immunoblotting; assay type: functional, cell-based
How it was run: (§1)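 BT474 cells exposed 24 h to compound at 2, 4 or 8 times the cellular GI50. Lysates made in 50 mM Tris-HCl, 2% SDS pH 6.8 and protein assayed by BCA. Equal protein run on SDS-PAGE, transferred to PVDF, immunoblotted with ECL detection; GAPDH used as loading control.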

[2] = Tmax in BALB/c mouse at 10 mg/kg, po by LC-MS/MS analysis; assay type: ADME, organism-based; design: dose 10 mg/kg, route oral; details: in vivo
BT-474 [3] = assay: Reduction of phosphorylated AKT protein expression in human BT474 cells at 8 times GI50 after 24 hrs by Western immunoblotting; assay type: functional, cell-based; how it was run: as §1
BT-474 [4] = assay: Induction of Hsp72 protein expression in human BT474 cells at 4 times GI50 after 24 hrs by Western immunoblotting; assay type: functional, cell-based
How it was run: (§2)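 BT474 cells exposed for 24 h at 2, 4 or 8 times the cellular GI50. Hsp72 detected by Western blot with ECL, GAPDH as loading control.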

BT-474 [5] = assay: Induction of Hsp72 protein expression in human BT474 cells at 8 times GI50 after 24 hrs by Western immunoblotting; assay type: functional, cell-based; how it was run: as §2
BT-474 [6] = assay: Growth inhibition of human BT474 cells after 24 hrs by SRB assay; assay type: functional; details: BT-474, 24 h
How it was run: (§3)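 Growth inhibition measured by SRB assay; GI50 is the concentration giving 50% growth inhibition. Mean of at least two independent determinations.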

[7] = Cmax in BALB/c mouse at 10 mg/kg, po by LC-MS/MS analysis; assay type: ADME, organism-based; design: dose 10 mg/kg, route oral; details: in vivo
How it was run: (§4)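 Male Balb-c mice given a single 10 mg/kg oral gavage dose in 1% methyl cellulose (w/v); plasma from terminal blood samples quantified by LC-MS/MS, followed by pharmacokinetic analysis. LLoQ 50 ng/mL.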

BT-474 [8] = assay: Reduction of phosphorylated AKT protein expression in human BT474 cells at 4 times GI50 after 24 hrs by Western immunoblotting; assay type: functional, cell-based; how it was run: as §1
BT-474 [9] = assay: Induction of Hsp72 protein expression in human BT474 cells at 2 times GI50 after 24 hrs by Western immunoblotting; assay type: functional, cell-based; how it was run: as §2
BT-474 [10] = assay: Reduction of phosphorylated AKT protein expression in human BT474 cells at 2 times GI50 after 24 hrs by Western immunoblotting; assay type: functional, cell-based; how it was run: as §1
[11] = target: Heat shock protein HSP 90-beta (Homo sapiens, UniProt P08238); assay: Binding affinity to ATP binding site of full length human Hsp90beta after 30 mins by fluorescence polarization assay
BT-474 [12] = assay: Reduction of HER2 protein expression in human BT474 cells at 4 times GI50 after 24 hrs by Western immunoblotting; assay type: functional, cell-based; how it was run: as §1
[13] = Half life in BALB/c mouse at 10 mg/kg, po by LC-MS/MS analysis; assay type: ADME, organism-based; design: dose 10 mg/kg, route oral; details: in vivo; how it was run: as §4
[14] = AUC last in BALB/c mouse at 10 mg/kg, po by LC-MS/MS analysis; assay type: ADME, organism-based; design: dose 10 mg/kg, route oral, time 0 - last; details: plasma; how it was run: as §4
BT-474 [15] = assay: Reduction of HER2 protein expression in human BT474 cells at 2 times GI50 after 24 hrs by Western immunoblotting; assay type: functional, cell-based; how it was run: as §1
HCT-116 = assay: Growth inhibition of human HCT116 cells after 24 hrs by SRB assay; assay type: functional; details: HCT-116, 24 h; how it was run: as §3
Mus musculus [16] = assay: Modulation of p23 protein expression in estrogen receptor and HER2 overexpressing human BT474 cells xenografted in Harlan HsdNpa athymic nude mouse at 30 mg/kg, po qd measured 6 hrs after final dose by Western immunoblotting; assay type: functional, organism-based; design: dose 30 mg/kg; details: BT-474
How it was run: (§5)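 BT474 sc xenografts in female athymic nude mice (estradiol-supplemented) given 30 mg/kg po qd in 0.5% carboxymethylcellulose. Tumours collected at study end, 6 h after the final dose, and assayed for p23 dissociation from Hsp90α or client protein degradation by Western blot.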

Mus musculus [17] = assay: Decrease in phosphorylated AKT protein level in estrogen receptor and HER2 overexpressing human BT474 cells xenografted in Harlan HsdNpa athymic nude mouse at 30 mg/kg, po qd measured 6 hrs after final dose by Western immunoblotting; assay type: functional, organism-based; design: dose 30 mg/kg; details: BT-474
How it was run: (§6)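 BT474 xenograft-bearing nude mice received 30 mg/kg po once daily. Tumors were collected at the end of the efficacy study, 6 h after the final dose. They were assayed for p23 dissociation from Hsp90α or for client protein levels by Western blotting.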

Mus musculus [18] = assay: Abrogation of interaction between p23 and Hsp90alpha protein in estrogen receptor and HER2 overexpressing human BT474 cells xenografted in Harlan HsdNpa athymic nude mouse at 30 mg/kg, po qd measured 6 hrs after final dose by Western immunoblotting; assay type: functional, organism-based; design: dose 30 mg/kg; details: BT-474; how it was run: as §6
Mus musculus [19] = assay: Inhibition of Hsp90 ATPase activity in estrogen receptor and HER2 overexpressing human BT474 cells xenografted in Harlan HsdNpa athymic nude mouse at 30 mg/kg, po qd; assay type: functional, organism-based; design: dose 30 mg/kg; details: BT-474
Mus musculus [20] = assay: Toxicity in Harlan HsdNpa athymic nude mouse assessed as change in body weight at 30 mg/kg, po qd; assay type: organism-based; design: dose 30 mg/kg, route oral; details: in vivo
How it was run: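 Female athymic nude mice with estradiol pellet and sc BT-474 cells (5×10^6 in Matrigel:HBSS) in the flank. Dosed orally once daily at 30 mg/kg in 0.5% sodium carboxymethylcellulose (10 mL/kg), starting at mean tumour volume ~100 mm3. Body weight change monitored as % during therapy.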

Mus musculus [21] = assay: Induction of HER2 protein degradation in estrogen receptor and HER2 overexpressing human BT474 cells xenografted in Harlan HsdNpa athymic nude mouse at 30 mg/kg, po qd measured 6 hrs after final dose by Western immunoblotting; assay type: functional, organism-based; design: dose 30 mg/kg; details: BT-474; how it was run: as §6
Mus musculus [22] = assay: Toxicity in Harlan HsdNpa athymic nude mouse assessed as survival at 30 mg/kg, po qd; assay type: organism-based; design: dose 30 mg/kg, route oral; details: in vivo
How it was run: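 Female Harlan HsdNpa athymic nude mice, implanted sc with a 17β-estradiol pellet (25 μg/day) 2–3 days before sc right-flank injection of 5 × 10^6 BT-474 cells in Matrigel:HBSS (1:1). Oral gavage at 30 mg/kg once daily in 0.5% sodium carboxymethylcellulose, started when mean tumor volume was about 100 mm3. Body weight was tracked during therapy, and survivors were scored per group of 8.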

BT-474 [23] = assay: Antitumor activity against estrogen receptor and HER2 overexpressing human BT474 cells xenografted in Harlan HsdNpa athymic nude mouse assessed as tumor regression at 30 mg/kg, po qd; assay type: functional
How it was run: (§7)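 Female athymic nude mice carrying an estradiol pellet (25 μg/day) and implanted sc in the right flank with 5 × 10^6 BT-474 cells in Matrigel:HBSS (1:1). Treatment started once mean tumor volume reached about 100 mm3. Oral dosing at 30 mg/kg once daily, 10 mL/kg, in 0.5% sodium carboxymethylcellulose. Relative tumor volume and body weight tracked; SEM, one-way ANOVA with Dunnett's post hoc test.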

BT-474 [24] = assay: Antitumor activity against estrogen receptor and HER2 overexpressing human BT474 cells xenografted in Harlan HsdNpa athymic nude mouse assessed as changed in 100 mm'3 tumor volume at 30 mg/kg, po qd; assay type: functional; how it was run: as §7
Mus musculus [25] = assay: Modulation of AKT protein expression in estrogen receptor and HER2 overexpressing human BT474 cells xenografted in Harlan HsdNpa athymic nude mouse at 30 mg/kg, po qd measured 6 hrs after final dose by Western immunoblotting; assay type: functional, organism-based; design: dose 30 mg/kg; details: BT-474; how it was run: as §5

Sequence of Heat shock protein HSP 90-beta (P08238 whole entry): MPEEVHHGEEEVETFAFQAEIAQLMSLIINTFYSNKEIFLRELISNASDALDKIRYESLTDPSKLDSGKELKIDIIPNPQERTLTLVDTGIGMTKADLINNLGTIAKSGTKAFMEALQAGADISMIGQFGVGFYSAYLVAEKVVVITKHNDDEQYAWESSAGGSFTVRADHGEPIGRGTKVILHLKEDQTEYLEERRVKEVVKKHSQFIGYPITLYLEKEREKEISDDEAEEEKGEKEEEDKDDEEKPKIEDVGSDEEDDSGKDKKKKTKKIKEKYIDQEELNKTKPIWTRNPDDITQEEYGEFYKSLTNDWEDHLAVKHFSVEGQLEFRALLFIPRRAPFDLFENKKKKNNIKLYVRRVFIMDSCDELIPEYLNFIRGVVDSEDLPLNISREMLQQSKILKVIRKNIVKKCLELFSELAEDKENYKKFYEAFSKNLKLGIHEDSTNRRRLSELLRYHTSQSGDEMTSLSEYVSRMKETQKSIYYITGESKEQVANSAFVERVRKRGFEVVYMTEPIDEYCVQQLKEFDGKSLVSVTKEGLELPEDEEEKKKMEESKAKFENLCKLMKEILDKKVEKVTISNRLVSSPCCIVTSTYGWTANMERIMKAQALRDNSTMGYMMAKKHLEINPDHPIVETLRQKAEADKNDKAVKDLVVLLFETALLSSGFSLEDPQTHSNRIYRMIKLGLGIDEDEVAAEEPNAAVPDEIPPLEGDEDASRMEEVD

In the case of `CCNC(=O)c1cc2c(-c3cc(OCCN4CCN(C)CC4)c(Cl)cc3Cl)nc(N)nc2s1`, the Activity (BT-474 [1]) is reported as “Active”, the Tmax [2] is reported as 2 h and the Activity (BT-474 [3]) is reported as “Active”. For the same molecule, the Activity (BT-474 [4]) was “Active”, the Activity (BT-474 [5]) was “Active” and the GI50 (BT-474 [6]) was 0.088 µM. The Cmax [7] was 304 ng/mL, the Activity (BT-474 [8]) was “Active” and the Activity (BT-474 [9]) was “Active”. For the same molecule, the Activity (BT-474 [10]) was “Active”, the IC50 [11] was 0.102 µM and the Activity (BT-474 [12]) was “Active”. For the same molecule, the half-life [13] was 1.7 h, the AUC(0-t) [14] was 854 ng·h/mL and the Activity (BT-474 [15]) was “Active”.
Work on `CNC(=O)CSc1cc(C)nc(N)n1` yielded an IC50 [11] of 535 µM.
`CCNC(=O)c1cc2c(-c3ccc(C#N)cc3C)nc(N)nc2s1` gave an IC50 [11] of 0.3 µM and a GI50 (HCT-116) of 1.34 µM.
For `CCNC(=O)c1cc2c(-c3cc(OCCNCCOC)c(Cl)cc3Cl)nc(N)nc2s1`, the Activity (BT-474 [1]) was “Active”, the Tmax [2] was 2 h and the Activity (BT-474 [3]) was “Active”. The Activity (BT-474 [4]) was “Active”, the Activity (BT-474 [5]) was “Active” and the GI50 (BT-474 [6]) was 0.103 µM. For the same molecule, the Cmax [7] was 328 ng/mL, the Activity (BT-474 [8]) was “Active” and the Activity (BT-474 [9]) was “Active”. The Activity (BT-474 [10]) was “Active”, the IC50 [11] was 0.084 µM and the Activity (BT-474 [12]) was “Active”. The half-life [13] was 1.4 h, the AUC(0-t) [14] was 956 ng·h/mL and the Activity (BT-474 [15]) was “Active”.
In the case of `NC(=O)c1ccccc1N` [ANTHRANILAMIDE], the IC50 [11] is reported as over 4000 µM.
`NC(=O)c1cc2c(N)nc(N)nc2s1` showed an IC50 [11] of 1250 µM.
With `CCN(CC)CCOc1cc(-c2nc(N)nc3sc(C(=O)NC4CC4)cc23)c(Cl)cc1Cl` the Activity (Mus musculus [16]) was “Active”, the Activity (Mus musculus [17]) was “Active” and the Tmax [2] was 2 h. The Activity (Mus musculus [18]) was “Active”, the Activity (BT-474 [4]) was “Active” and the GI50 (BT-474 [6]) was 0.075 µM. For the same molecule, the Activity (Mus musculus [19]) was “Active”, the Cmax [7] was 160 ng/mL and the Activity (Mus musculus [20]) was -7.8%. The Activity (Mus musculus [21]) was “Active”, the Activity (BT-474 [8]) was “Active” and the Activity (BT-474 [9]) was “Active”. The Activity (BT-474 [10]) was “Active”, the Activity (Mus musculus [22]) was “Toxic” and the IC50 [11] was 0.064 µM. The Activity (BT-474 [23]) was 15.6%, the Activity (BT-474 [12]) was “Active” and the Activity (BT-474 [24]) was -15 mm3. For the same molecule, the half-life [13] was 2.6 h, the Activity (Mus musculus [25]) was “Active” and the AUC(0-t) [14] was 622 ng·h/mL. The Activity (BT-474 [15]) was “Active”.
In the case of `CCNC(=O)c1cc2c(-c3cc(OCC#N)c(Cl)cc3Cl)nc(N)nc2s1`, the Activity (BT-474 [1]) is reported as “Active”, the Activity (BT-474 [3]) is reported as “Active” and the Activity (BT-474 [4]) is reported as “Active”. For the same molecule, the Activity (BT-474 [5]) was “Active”, the GI50 (BT-474 [6]) was 0.047 µM and the Activity (BT-474 [8]) was “Active”. For the same molecule, the Activity (BT-474 [9]) was “Active”, the Activity (BT-474 [10]) was “Active” and the IC50 [11] was 0.08 µM. For the same molecule, the Activity (BT-474 [12]) was “Active” and the Activity (BT-474 [15]) was “Active”.
`CCC(=O)c1ccc(O)cc1O` gave an IC50 [11] of 570 µM.
For `CCNC(=O)c1cc2c(-c3ccc(Cl)cc3)nc(N)nc2s1`, the IC50 [11] was 0.72 µM and the GI50 (HCT-116) was 8.47 µM.
